Records with an inconclusive call do not appear.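 The calls were made as follows, unless noted: active = inhibition over a set limit, the all-compound mean plus 3 SD, in both replicate runs; inconclusive = over that limit in just one replicate run; inactive = at or under that limit in both runs.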
Experiments:
[1] = OD615 S. cerevisiae growth inhibition, permissive medium, pilot counter-assay, permissive growth control for S. cerevisiae lifespan shortening project (AID 705;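 active = growth inhibition above 25% in both replicates, a cutoff set 3 SD above the mean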); conditions: OD615, 24 h, at 10 µM, stronger effect = higher value
Method in brief: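 Timing: 24 h exposure, 30 °C / Material: Saccharomyces cerevisiae strain carrying genetically modified DeaD replicative-lifespan system / Signal: OD at 615 nm / Compound: 10 µM single dose, 0.25% DMSO / Medium: SC raffinose/galactose permissive medium / Evaluation: reduction in yeast growth (OD615)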

[2] = Restrictive medium S. cerevisiae growth inhibition, OD615, pilot screen of yeast lifespan reduction project, restrictive growth control (AID 706;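 active = growth inhibition above a set limit, 3 SD over mean compound inhibition, in both replicates, cut at about 43% in these data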;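 also: modified DeaD lifespan yeast strain shifted to restrictive glucose medium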); conditions: OD615, 48 h, at 10 µM, stronger effect = higher value
Method in brief: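 System: Engineered S. cerevisiae DeaD strain | Detection: OD615 | Buffer or medium: CSMM-D glucose medium | Doses: 10 µM compound, 0.25% DMSO | Timing: 4 h pre-growth plus 48 h compound exposure, 30 °C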

[3] = viability gain of MRP-1-high H69AR cells under doxorubicin, pilot screen, MRP-1 activator project, CellTiter-Glo, duplicate (AID 807;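 active = viability increase at or above a cutoff of the median across tested compounds plus 3 SD, cut at about 8.5% in these data, passing the limit was not always enough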;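 also: compound pretreatment 18-22 h then 72 h combined with doxorubicin; 0% = doxorubicin alone and 100% = vehicle without doxorubicin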); conditions: H69AR viability with doxorubicin, CellTiter-Glo luminescence; at 10 µM; stronger effect = higher value
[4] = growth suppression of beta-catenin knockout HCT116, pilot screen, human colon tumor cells (AID 823;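 active = cell viability at or below a set limit in both duplicate runs, the limit being the all-compound median minus 4 SD, cut at about 23% in these data, passing the limit was not always enough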;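 also: 0% = wells killed by 20 µM Hyamine and 100% = untreated DMSO cell wells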); conditions: CellTiter-Glo, 60 h, at 10 µM, stronger effect = lower value
[5] = growth suppression of PTEN-deleted HCT116, pilot screen, cell-based, HCT116 clonal line, CellTiter-Glo (AID 824;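 active = viability at or below 27.92% in each of two runs, the all-compound median minus 4 SD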;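 also: 0% = 20 µM Hyamine control and 100% = vehicle cell control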); conditions: 60 h, at 10 µM, stronger effect = lower value
[6] = inhibitors of the yeast RAM network, pilot screen, dse1pr::URA3 reporter, 5-FOA selection (AID 869);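 also: 0% = DMSO wells with no growth and 100% = 10 µM 1-NA-PP1 with full growth; RAM network block rescues cells from 5-FOA so hits raise OD615 growth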; conditions: S. cerevisiae dse1pr::URA3 5-FOA growth, OD615, 2 d; at 10 µM; stronger effect = higher value; strain carries analog-sensitive mutant Cbk1 kinase
[7] = RAM signaling pathway blockade in yeast – S. cerevisiae, Pdr1DBD-CYC8 efflux-inhibited sensitized strain, primary screen (AID 1298;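 active = RAM network inhibition above 8.4% in each of two replicates, 3 SD over the compound average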;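 also: 0% = DMSO untreated cells without growth and 100% = 10 µM 1-NA-PP1 full growth; higher means more yeast growth rescued from 5-FOA killing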); conditions: S. cerevisiae cbk1-as DSE1-URA3 strain, 5-FOA growth OD615, 2 d; at 50 µM; stronger effect = higher value

Cn1c(NC(=O)c2ccccc2)cc(=O)n(C)c1=O
inactive: growth inhibition [1] -19% | growth inhibition [2] -9.99% | viability increase [3] -1.36% | viability [4] 100% | viability [5] 93.8% | inhibition [6] 1.12% | RAM network inhibition [7] 1.26%

Cc1cnc(C(=O)OCC(=O)Nc2cccc(Cl)c2)cn1
inactive: growth inhibition [1] -0.055% | growth inhibition [2] 1.48% | viability increase [3] -3.1% | viability [4] 92.5% | viability [5] 92.3% | inhibition [6] 0.405% | RAM network inhibition [7] 0.67%

CCCCC1CCC(c2nc(-c3cccnc3)no2)CC1 (configuration not stated)
inactive: growth inhibition [1] -7.54% | growth inhibition [2] 9.22% | viability increase [3] -0.18% | viability [4] 93.5% | viability [5] 88% | inhibition [6] -1.52% | RAM network inhibition [7] -1.92%

CCC(=O)Nc1c2c(nn1-c1cccc(Cl)c1)CSC2
inactive: growth inhibition [1] -7.68% | growth inhibition [2] -8.67% | viability increase [3] -1.61% | viability [4] 89.7% | viability [5] 86.1% | inhibition [6] 2.1% | RAM network inhibition [7] 1.11%

Nc1nc2n(n1)C(c1ccccc1Cl)CC(c1ccc(F)cc1)N2 (configuration not stated)
inactive: growth inhibition [1] 0.695% | growth inhibition [2] 2.18% | viability increase [3] -0.54% | viability [4] 91.6% | viability [5] 88.8% | inhibition [6] 2.58% | RAM network inhibition [7] 0.48%

CCOc1ccc(Oc2nc(NCC(C)C)nc(OC)n2)nn1
inactive: growth inhibition [1] -8.33% | growth inhibition [2] 5.96% | viability increase [3] 0.16% | viability [4] 94.8% | viability [5] 91.5% | inhibition [6] 2.14% | RAM network inhibition [7] -1.03%

CC(C)(C)SCCNS(=O)(=O)c1ccccc1
inactive: growth inhibition [1] -8.9% | growth inhibition [2] 6.57% | viability increase [3] -0.28% | viability [4] 99.8% | viability [5] 93.4% | inhibition [6] 2.52% | RAM network inhibition [7] 3.01%

COc1ccc(S(=O)(=O)NCc2ccc3c(c2)cc(C)n3C)cc1
inactive: growth inhibition [1] -0.89% | growth inhibition [2] -11.2% | viability increase [3] -4.17% | viability [4] 99.1% | viability [5] 96% | inhibition [6] 1.31% | RAM network inhibition [7] 7.17%

CCOC(=O)N1CCN(C(=O)c2cc3cc(Br)ccc3oc2=O)CC1
inactive: growth inhibition [1] -3.99% | growth inhibition [2] -17.6% | viability increase [3] -3.3% | viability [4] 94.9% | viability [5] 89.7% | inhibition [6] 0.665% | RAM network inhibition [7] -1.94%

CCc1nnc(NC(=O)CSc2nnc(Cc3cccn3C)n2C)s1
inactive: growth inhibition [1] 5.43% | growth inhibition [2] 30.4% | viability increase [3] -1.23% | viability [4] 100% | viability [5] 96% | inhibition [6] 0.7% | RAM network inhibition [7] 1.19%

CCn1cc(C(=O)NCCCN2CCC(C)CC2)c2cc(OC)c(OC)cc2c1=O
inactive: growth inhibition [1] -7.74% | growth inhibition [2] 6.7% | viability increase [3] -3.47% | viability [4] 99.3% | viability [5] 92% | inhibition [6] 1.77% | RAM network inhibition [7] 1.99%

COc1ccc(C2(O)CCN(C(=O)c3ccc4c(c3)OCO4)CC2)cc1
inactive: growth inhibition [1] -12.1% | growth inhibition [2] -15.2% | viability increase [3] -0.75% | viability [4] 106% | viability [5] 101% | inhibition [6] 0.965% | RAM network inhibition [7] 0.72%

COc1ccccc1NC(=O)CSc1nnc(-c2ccccn2)n1Cc1ccco1
inactive: growth inhibition [1] -3.73% | growth inhibition [2] 13.1% | viability increase [3] -3.83% | viability [4] 101% | viability [5] 96.8% | inhibition [6] 1.23% | RAM network inhibition [7] 2.52%

O=C(Nc1ccccc1)c1ccc(S(=O)(=O)N2CCCCC2)cc1
inactive: growth inhibition [1] 3.41% | growth inhibition [2] -0.37% | viability increase [3] 0.95% | viability [4] 97.8% | viability [5] 82.5% | inhibition [6] 0.395% | RAM network inhibition [7] 2.23%

O=C(NC1CC1)c1ccc(CS(=O)(=O)c2c(Cl)cccc2Cl)o1
inactive: growth inhibition [1] 3.79% | growth inhibition [2] -6.65% | viability increase [3] -2.96% | viability [4] 105% | viability [5] 97.4% | inhibition [6] 0.475% | RAM network inhibition [7] 4.31%

CC12CCC(C(=O)Nc3ccccc3N3CCOCC3)(CC1=O)C2(C)C (configuration not stated)
inactive: growth inhibition [1] -9.71% | growth inhibition [2] -14.9% | viability increase [3] -2.5% | viability [4] 90.3% | viability [5] 94.8% | inhibition [6] 0.715% | RAM network inhibition [7] 6.03%

Cc1c(NC(=O)NCCN2C(=O)C3C4C=CC(C4)C3C2=O)c(=O)n(-c2ccccc2)n1C (configuration not stated)
inactive: growth inhibition [1] -9.82% | growth inhibition [2] -8.71% | viability increase [3] 0.15% | viability [4] 98.2% | viability [5] 99.8% | inhibition [6] 1.09% | RAM network inhibition [7] 4.55%

CCCOC(=O)CSC1=C(C#N)C(c2ccccc2Cl)CC(=O)N1 (configuration not stated)
inactive: growth inhibition [1] 1.49% | growth inhibition [2] -25.7% | viability increase [3] -1.57% | viability [4] 66.3% | viability [5] 75.5% | inhibition [6] 1.75% | RAM network inhibition [7] 2.16%

O=C(NC1CCS(=O)(=O)C1)c1ccccc1C(=O)c1ccccc1 (configuration not stated)
inactive: growth inhibition [1] -15.2% | growth inhibition [2] -9.07% | viability increase [3] -0.35% | viability [4] 102% | viability [5] 99.1% | inhibition [6] 2.46% | RAM network inhibition [7] 9.61%

CC(=O)c1cc(Cc2csc(C(C)=O)c2)cs1
inactive: growth inhibition [1] -9.93% | growth inhibition [2] -5.34% | viability increase [3] -2.14% | viability [4] 100% | viability [5] 100% | inhibition [6] 1.38% | RAM network inhibition [7] 3.88%

COc1cc(NC(=O)c2cc3ccccc3o2)c(OC)cc1Cl
inactive: growth inhibition [1] -7.12% | growth inhibition [2] -6.08% | viability increase [3] -4.12% | viability [4] 80.7% | viability [5] 73.6% | inhibition [6] 3.16% | RAM network inhibition [7] 9.24%

CCCc1cc(C(=O)N2CCN(C(c3ccccc3)c3ccccc3)CC2)no1
inactive: growth inhibition [1] -10.9% | growth inhibition [2] -6.91% | viability increase [3] 4.46% | viability [4] 98.7% | viability [5] 90.9% | inhibition [6] 0.485% | RAM network inhibition [7] 5.99%

CCN(c1ccccc1)c1cc(C)nc2nc(C)nn12
inactive: growth inhibition [1] -17% | growth inhibition [2] -3.25% | viability increase [3] -3.84% | viability [4] 106% | viability [5] 96.7% | inhibition [6] 1.6% | RAM network inhibition [7] 4.74%

CC(=O)N1CCc2cc(C(=O)CN3CCN(c4cccc(Cl)c4)CC3)ccc21
inactive: growth inhibition [1] -11% | growth inhibition [2] -7.26% | viability increase [3] 0.32% | viability [4] 69.3% | viability [5] 76.8% | inhibition [6] 1.65% | RAM network inhibition [7] 3.12%

CC1CCCC(C)N1c1nnc(N)s1 (configuration not stated)
inactive: growth inhibition [1] 0.52% | growth inhibition [2] 30.8% | viability increase [3] -1.42% | viability [4] 104% | viability [5] 102% | inhibition [6] 0.385% | RAM network inhibition [7] 0.17%

CCn1ccc(C(=O)Nc2ccc(Cl)cn2)n1
inactive: growth inhibition [1] -9.65% | growth inhibition [2] 11.6% | viability increase [3] -1.34% | viability [4] 93.6% | viability [5] 93.9% | inhibition [6] 1.48% | RAM network inhibition [7] 3.03%

Clc1ccc(C2CC(c3cccs3)n3ncnc3N2)c(Cl)c1 (configuration not stated)
inactive: growth inhibition [1] -5.32% | growth inhibition [2] 17.4% | viability increase [3] -4.06% | viability [4] 78.7% | viability [5] 69.3% | inhibition [6] 2.1% | RAM network inhibition [7] 2.15%

CC(=O)Nc1cc(NC(C)=O)c(CC(C)C)s1
inactive: growth inhibition [1] -6.92% | growth inhibition [2] 2.99% | viability increase [3] -0.12% | viability [4] 94.9% | viability [5] 101% | inhibition [6] 0.44% | RAM network inhibition [7] 2.34%

CCC(C(=O)OC)n1cnc2c(nnn2-c2cccc(Cl)c2)c1=O (configuration not stated)
inactive: growth inhibition [1] -3.35% | growth inhibition [2] -0.405% | viability increase [3] 1.21% | viability [4] 100% | viability [5] 92.1% | inhibition [6] 0.145% | RAM network inhibition [7] 4.91%

O=C(Cn1c(=O)sc2ccccc21)Nc1ccccc1C(=O)O
inactive: growth inhibition [1] -3.71% | growth inhibition [2] 0.435% | viability increase [3] 1.36% | viability [4] 102% | viability [5] 96.7% | inhibition [6] 3.53% | RAM network inhibition [7] 2.02%

CN(C)c1ccc(NC(=O)Cn2c(=O)n(Cc3ccccc3)c(=O)c3ccccc32)cc1
inactive: growth inhibition [1] -0.65% | growth inhibition [2] 1.48% | viability increase [3] 3% | viability [4] 83.2% | viability [5] 88.3% | inhibition [6] 0.52% | RAM network inhibition [7] 8.96%

Cc1ccc2c(CC(=O)Nc3nc(C)cs3)coc2c1
inactive: growth inhibition [1] -5.02% | growth inhibition [2] 0.02% | viability increase [3] 0.52% | viability [4] 76.5% | viability [5] 80.4% | inhibition [6] 1.38% | RAM network inhibition [7] 0.88%

COc1ccc(OC)c(C2CC(=O)N3CN(c4cccc(Cl)c4C)CSC3=C2C#N)c1 (configuration not stated)
inactive: growth inhibition [1] 2.17% | growth inhibition [2] 13.8% | viability increase [3] -5.48% | viability [4] 74% | viability [5] 72.1% | inhibition [6] 1.87% | RAM network inhibition [7] 2.07%

COc1ccc(S(=O)(=O)Cc2ccc(C(=O)N3CCN(c4cc(Cl)ccc4C)CC3)o2)cc1
inactive: growth inhibition [1] -4.16% | growth inhibition [2] -10.7% | viability increase [3] -2.31% | viability [4] 76.8% | viability [5] 67% | inhibition [6] 2.08% | RAM network inhibition [7] 3.33%

CCOCCCNC(=O)C(NC(=O)C1CCC(=O)N1)c1ccc(C)cc1 (configuration not stated)
inactive: growth inhibition [1] -2.92% | growth inhibition [2] -1.24% | viability increase [3] -0.58% | viability [4] 109% | viability [5] 98.8% | inhibition [6] 1.03% | RAM network inhibition [7] 5.24%

CC(=O)N(CCCc1ccc(C(C)(C)C)cc1)CCCN(C)C
inactive: growth inhibition [1] -2.64% | growth inhibition [2] -12.6% | viability increase [3] -5.16% | viability [4] 70.6% | viability [5] 76.2% | inhibition [6] 0.59% | RAM network inhibition [7] 1.48%
